Experimental data: ChEMBL document CHEMBL3085681, “Synthesis of novel 1,2,3-triazole based benzoxazolinones: their TNF-α based molecular docking with in-vivo anti-inflammatory, antinociceptive activities and ulcerogenic risk evaluation” (Eur J Med Chem, 2013)
Calls of active or inactive are those of the source. The calls are words filed in the database; no cut-off is given here.

Assays:
Rattus norvegicus [1] = assay: Antiinflammatory activity in albino Wistar rat assessed as inhibition of carrageenan-induced hind paw edema at 0.05 mmol/kg, po administered 1 hr prior to carrageenan challenge measured after 3 hrs by plethysmometric analysis relative to control; format: functional
In short: (§1)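 Oedema raised by s.c. injection of 0.1 ml of freshly prepared 1% carrageenan in saline into the right hind paw. Test agents given orally at 0.05 mmol/kg, 1 h before carrageenan; saline vehicle control. Paw volume read by plethysmometer at 3 h and 5 h.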

Rattus norvegicus [2] = assay: Antiinflammatory activity in albino Wistar rat assessed as inhibition of carrageenan-induced hind paw edema at 0.05 mmol/kg, po administered 1 hr prior to carrageenan challenge measured after 5 hrs by plethysmometric analysis relative to control; format: functional; in short: as §1
Rattus norvegicus [3] = assay: Ulcerogenicity in albino Wistar rat assessed as gastric surface epithelial damage at 0.15 mmol/kg, po by hematoxylin and eosin staining-based assay; format: toxicity, organism-based, Stomach; conditions: in vivo
Rattus norvegicus [4] = assay: Antinociceptive activity in albino Wistar rat assessed as thermal-stimulus induced tail flick latency at 0.05 mmol/kg, po after 60 mins (reference value: 2.54 +/- 0.05 mins); format: functional
Rattus norvegicus [5] = assay: Antinociceptive activity in albino Wistar rat assessed as thermal-stimulus induced tail flick latency at 0.05 mmol/kg, po after 120 mins (reference value: 2.38 +/- 0.11 mins); format: functional
Rattus norvegicus [6] = assay: Ulcerogenicity in albino Wistar rat assessed as gastric superficial mucosal damage at 0.15 mmol/kg, po by hematoxylin and eosin staining-based assay; format: toxicity, organism-based, Stomach; conditions: in vivo
[7] = target: Prostaglandin G/H synthase 1 (Homo sapiens, UniProt P23219); assay: Inhibition of COX1 (unknown origin)
Prostaglandin G/H synthase 1, sequence (P23219 whole entry): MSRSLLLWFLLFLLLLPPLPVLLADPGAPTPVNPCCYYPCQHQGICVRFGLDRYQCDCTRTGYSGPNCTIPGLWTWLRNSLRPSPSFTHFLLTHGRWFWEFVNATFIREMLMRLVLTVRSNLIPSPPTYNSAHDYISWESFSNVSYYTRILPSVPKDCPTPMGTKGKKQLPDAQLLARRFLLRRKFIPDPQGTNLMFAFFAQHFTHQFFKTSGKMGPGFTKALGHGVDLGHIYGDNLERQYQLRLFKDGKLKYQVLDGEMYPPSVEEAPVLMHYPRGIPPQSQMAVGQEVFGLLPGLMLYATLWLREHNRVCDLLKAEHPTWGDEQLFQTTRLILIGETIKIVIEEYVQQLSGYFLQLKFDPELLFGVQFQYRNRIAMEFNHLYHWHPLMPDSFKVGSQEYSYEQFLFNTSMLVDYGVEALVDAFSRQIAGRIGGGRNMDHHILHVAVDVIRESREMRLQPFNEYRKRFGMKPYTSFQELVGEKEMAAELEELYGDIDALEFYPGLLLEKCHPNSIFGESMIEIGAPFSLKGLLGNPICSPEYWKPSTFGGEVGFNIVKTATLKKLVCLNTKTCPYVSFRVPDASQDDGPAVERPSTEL

Rattus norvegicus [8] = assay: Ulcerogenicity in albino Wistar rat assessed as gastric muscular layer damage at 0.15 mmol/kg, po by hematoxylin and eosin staining-based assay; format: toxicity, organism-based, Stomach; conditions: in vivo
[9] = target: T1, Prostaglandin G/H synthase 2 (Homo sapiens, UniProt P35354); assay: Inhibition of human recombinant COX2 expressed in insect cell expression system using TMPD and arachidonic acid as substrate incubated for 1 min prior to substrate addition by spectrophotometry
T1 sequence (P35354 whole entry): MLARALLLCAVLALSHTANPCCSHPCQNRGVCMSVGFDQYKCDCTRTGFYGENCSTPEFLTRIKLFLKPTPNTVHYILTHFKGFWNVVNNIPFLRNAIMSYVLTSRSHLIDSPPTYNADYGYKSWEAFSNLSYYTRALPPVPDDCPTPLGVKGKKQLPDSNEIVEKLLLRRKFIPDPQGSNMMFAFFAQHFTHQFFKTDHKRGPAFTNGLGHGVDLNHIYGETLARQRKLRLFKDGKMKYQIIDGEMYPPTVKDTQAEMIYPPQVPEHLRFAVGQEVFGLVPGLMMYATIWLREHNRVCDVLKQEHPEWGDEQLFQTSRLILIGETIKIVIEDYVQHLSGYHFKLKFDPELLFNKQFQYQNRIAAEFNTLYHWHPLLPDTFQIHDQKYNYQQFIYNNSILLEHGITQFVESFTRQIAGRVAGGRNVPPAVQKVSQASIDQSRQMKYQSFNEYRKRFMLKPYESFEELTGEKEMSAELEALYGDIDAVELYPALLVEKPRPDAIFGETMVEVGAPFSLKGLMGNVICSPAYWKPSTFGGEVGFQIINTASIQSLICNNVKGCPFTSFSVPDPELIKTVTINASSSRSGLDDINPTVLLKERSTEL

Homo sapiens = species on record: Homo sapiens; assay: Selectivity index, ratio of IC50 for COX1 (unknown origin) to IC50 for human recombinant COX2
Rattus norvegicus [10] = assay: Ulcerogenicity in albino Wistar rat assessed as gastric deep mucosal damage at 0.15 mmol/kg, po by hematoxylin and eosin staining-based assay; format: toxicity, organism-based, Stomach; conditions: in vivo
Rattus norvegicus [11] = assay: Antinociceptive activity in albino Wistar rat assessed as thermal-stimulus induced tail flick latency at 0.05 mmol/kg, po after 30 mins (reference value: 2.22 +/- 0.20 mins); format: functional
Rattus norvegicus [12] = assay: Antiinflammatory activity in albino Wistar rat assessed as inhibition of carrageenan-induced hind paw edema at 0.05 mmol/kg, po administered 1 hr prior to carrageenan challenge by plethysmometric analysis; format: functional, organism-based; conditions: TDE = time-dependent effect; in short: as §1
Mus musculus = assay: Antinociceptive activity in mouse assessed as inhibition of acetic acid-induced writhing at 0.05 mmol/kg, po administered 30 mins prior to acetic acid-challenge measured after 20 mins relative to control; format: functional
In short: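 Writhing in mice by the Koster method. Six animals per group, compound given orally at 0.05 mmol/kg 30 min before i.p. 0.6% (v/v) acetic acid (80 mg/kg). Total writhes counted over 20 min after acetic acid injection.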

[13] = Antiinflammatory activity in macrophages (unknown origin) assessed as inhibition of TNF-alpha secretion incubated for 2 hrs by ELISA relative to control; format: functional, Macrophage
In short: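 Macrophages grown in RPMI 1640 with 10% FBS, glutamine and penicillin/streptomycin, plated at 2 × 10^6 cells/mL. Pre-treated with cytochalasin D (2.5 µM per 10^6 cells) for 30 min, kept on throughout. Cells exposed to varying compound concentrations. TNF-α in supernatants measured by sandwich ELISA with TMB read at 450 nm, quantified against the kit standard.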

IC50 [7] | IC50 [9] | Ratio IC50 (Homo sapiens) | Compound | inhibition (Rattus norvegicus [1]) | inhibition (Rattus norvegicus [2]) | Activity (Rattus norvegicus [3]) | Time (Rattus norvegicus [4]) | Time (Rattus norvegicus [5]) | Activity (Rattus norvegicus [6]) | Activity (Rattus norvegicus [8]) | Activity (Rattus norvegicus [10]) | Time (Rattus norvegicus [11]) | inhibition in vivo at 50 µmol/kg (Rattus norvegicus [1]) | inhibition in vivo at 50 µmol/kg (Rattus norvegicus [2]) | inhibition (Rattus norvegicus [12]) | inhibition in vivo at 50 µmol/kg (Mus musculus) | inhibition (INH) [13]
 |  |  | CCOc1ccc(-n2cc(Cn3c(=O)oc4ccccc43)nn2)cc1 | Active | Active |  |  |  |  |  |  |  |  |  |  |  | 
 |  |  | O=c1oc2ccccc2n1Cc1cn(-c2cccc([N+](=O)[O-])c2)nn1 | inactive | inactive |  |  |  |  |  |  |  |  |  |  |  | 
138 µM | 3.1 µM | 44.6 | O=c1oc2ccc(Cl)cc2n1Cc1cn(-c2ccccc2F)nn1 |  |  | Non-toxic | 2.78 min | 2.64 min | Non-toxic | Non-toxic | Non-toxic | 2.88 min |  |  |  |  | 
207 µM | 3.6 µM | 57.6 | Cc1ccc2c(c1)oc(=O)n2Cc1cn(-c2ccccc2Cl)nn1 |  |  | Non-toxic | 2.44 min | 2.56 min | Non-toxic | Non-toxic | Non-toxic | 2.18 min | 71.8% | 72.9% | tde |  | 
175 µM | 2.4 µM | 72.8 | Cc1ccc2c(c1)oc(=O)n2Cc1cn(-c2ccc(F)cc2)nn1 |  |  | Non-toxic | 3.24 min | 3.36 min | Non-toxic | Non-toxic | Non-toxic | 3.1 min | 81.4% | 80.6% |  |  | 
 |  |  | COc1ccc2c(c1)c(CC(=O)O)c(C)n2C(=O)c1ccc(Cl)cc1 [INDOMETHACIN] |  |  | Toxic | 3.68 min | 3.54 min | Toxic | Toxic | Toxic | 3.12 min | 79.1% | 82.2% |  | 44.7% | 64.01%
 |  |  | O=c1oc2ccccc2n1Cc1cn(-c2cccnc2)nn1 | Active | Active |  |  |  |  |  |  |  |  |  |  |  | 
111 µM | 2.7 µM | 41.2 | O=c1oc2ccc(Cl)cc2n1Cc1cn(-c2ccc(Cl)cc2)nn1 |  |  | Non-toxic |  |  | Non-toxic | Non-toxic | Non-toxic |  | 67.4% | 65.1% |  |  | 
389 µM | 5.6 µM | 69.5 | Cc1ccc2c(c1)oc(=O)n2Cc1cn(-c2ccc(Cl)cc2)nn1 |  |  | Non-toxic | 3.22 min | 3.34 min | Non-toxic | Non-toxic | Non-toxic | 3.08 min | 74% | 76.7% |  |  | 
188 µM | 2.78 µM | 67.7 | Cc1ccc2oc(=O)n(Cc3cn(-c4ccc(Br)cc4)nn3)c2c1 |  |  | Non-toxic | 2.74 min | 2.88 min | Non-toxic | Non-toxic | Non-toxic | 2.62 min | 73.2% | 74.8% | tde | 41.8% | 50.95%
 |  |  | COc1ccc(-n2cc(Cn3c(=O)oc4ccccc43)nn2)cc1 | Active | Active |  |  |  |  |  |  |  |  |  |  |  | 
